Results pooled from the literature.
Protocols differ between the studies behind these lines.
Matrix: plasma

Structure (SMILES)	system	conditions	Cmax
Cc1ccc(C(=O)N(CCCN)[C@@H](c2oc3cc(Cl)ccc3c(=O)c2Cc2ccccc2)C(C)C)cc1	human	intravenous, 5 mg/m², single dose, patients, infusion	607 ng/mL
CC(C)(O)c1ccccc1-c1ccc2[nH]c(/C=C/c3ccc(C(F)(F)F)cc3)nc2c1	male human	oral, 120 mg, single dose, fasted, healthy volunteers	261 ng/mL
Cc1nc(Nc2ncc(C(=O)Nc3c(C)cccc3Cl)s2)cc(N2CCN(CCO)CC2)n1	human	oral, 65 mg/m², multiple doses, twice daily, steady state, patients	168 ng/mL
CC(=O)Oc1ccccc1C(=O)O	human	oral, 650 mg, healthy volunteers	3480 ng/mL
COc1ccc([C@@H]2CN(C(=O)[C@@H](O)CO)C[C@@]2(C)[C@@H](C)O)cc1OC1CN(c2ccc(C)cn2)C1	human	oral, 10 mg, single dose, healthy volunteers	319 ng/mL
COc1cc(C(=O)NC2CCN(C)CC2)c(F)cc1Nc1ncc(C(F)(F)F)c(Oc2cccc3c2C(=O)N(C)C3)n1	human	oral, 10 mg, single dose, patients	44.8 nM
NC(=O)c1cnc2[nH]ccc2c1N[C@@H]1[C@@H]2CC3C[C@H]1C[C@@](O)(C3)C2	human	oral, 100 mg twice daily, multiple doses, patients	256 ng/mL
O=C(Nc1c(Cl)cncc1Cl)c1ccc(OC(F)F)c(OCC2CC2)c1	human	oral, 0.5 mg, single dose, fasted	12.5 ng/mL
Cn1cc(-c2ccc(S(=O)(=O)[C@@H]3C[C@@H](C(=O)NC4(C#N)CC4)N(C(=O)C4(C(F)(F)F)CC4)C3)c(C(F)(F)F)c2)cn1	human	oral, 100 mg, single dose, fed	946 ng/mL
CCCOc1ccc([C@H]2CNC(=O)N2c2ccc3[nH]cnc3c2)cc1	human	oral, 200 mg, single dose, fed, healthy volunteers	565 ng/mL
C#Cc1cccc(Nc2ncnc3cc(OCCOC)c(OCCOC)cc23)c1	human	oral, 100 mg, patients	1820 nM
CNCc1ccc(-c2[nH]c3cc(F)cc4c3c2CCNC4=O)cc1	human	oral, 600 mg, multiple doses, twice daily, steady state	2650 ng/mL
Cn1c(=O)oc2ccc(-c3ccc(C[C@@H](C#N)NC(=O)[C@@H]4CNCCCO4)cc3)cc21	male human	oral, 35 mg, single dose, healthy volunteers	668 nM
Br.Cc1ccc(Sc2ccccc2N2CCNCC2)c(C)c1	human	oral, 5 mg, multiple doses, steady state, healthy volunteers	9 ng/mL
CC(C)(Sc1ccncc1-c1ccc(C#N)c2ccccc12)C(=O)O	male human	oral, 5 mg, single dose, fasted, healthy volunteers	72.9 ng/mL
CCCCC[C@H](O)CC[C@@H]1[C@H]2Cc3cccc(OCC(=O)O)c3C[C@H]2C[C@H]1O	human	inhaled, 36 µg, single dose, healthy volunteers	0.87 ng/mL
Nc1cc(C(F)(F)F)c(-c2cc(N3CCOCC3)nc(N3CCOCC3)n2)cn1	human	oral, 100 mg/day, patients	1080 ng/mL
CC[C@H](C)C(=O)O[C@H]1C[C@H](O)C=C2C=C[C@H](C)[C@H](CC[C@@H](O)C[C@@H](O)CC(=O)O)[C@H]21	human	oral, 20 mg	11.4 ng/mL

Structure (SMILES)	system	conditions	Cmax
CNC(=O)c1cc(Oc2ccc(NC(=O)Nc3cc(C(C)(C)C)nn3-c3ccc4ncccc4c3)c(F)c2)ccn1	human	oral, 100 mg, multiple doses, twice daily	114 ng/mL
COCCOc1cnc2ccn([C@H](C)c3nnc4c(F)cc(-c5cnn(C)c5)cn34)c(=O)c2c1	human	oral, 200 mg, multiple doses, once daily, patients	3760 ng/mL
CS(=O)(=O)CCNCc1ccc(-c2ccc3ncnc(Nc4ccc(OCc5cccc(F)c5)c(Cl)c4)c3c2)o1	human	oral, 900 mg, multiple doses, twice daily, steady state, patients	3570 ng/mL
Oc1cc(O)c2c(c1)O[C@@H](c1ccc(O)c(O)c1)[C@@H](O)C2	human	oral, 100 mg, single dose	3.6 ng/mL
COc1cc2c(cc1OC)CN(CCc1ccc(NC(=O)c3cc(OC)c(OC)cc3NC(=O)c3cnc4ccccc4c3)cc1)CC2	human	intravenous, 2 mg/kg, patients	2500 nM
CO[C@@H]1[C@H](OC(=O)N2CC(CCN3CCOCC3)C2)CC[C@]2(CO2)[C@H]1[C@@]1(C)O[C@@H]1CC=C(C)C	human	subcutaneous, 0.6 mg, single dose, healthy volunteers	2.28 ng/mL
CCCCC1=NC2(CCCC2)C(=O)N1Cc1ccc(-c2ccccc2S(=O)(=O)Nc2noc(C)c2C)c(COCC)c1	human	oral, 200 mg, single dose, fed, healthy volunteers	6280 ng/mL
CC(C)(C(=O)N1CCOc2c(C#N)cncc2C1)C(F)F	human	oral, 30 mg, single dose, fasted, healthy volunteers	417 ng/mL
C[C@@]1(c2cc(NC(=O)c3ccc(C#N)cn3)ccc2F)C=CSC(N)=N1	human	oral, 150 mg, single dose	906 ng/mL
CCn1c(=O)c(-c2cc(NC(=O)Nc3ccccc3)c(F)cc2Br)cc2cnc(NC)cc21	human	oral, 30 mg, single dose, patients	133 ng/mL
CCc1nc2c(C)cc(N3CCN(CC(=O)N4CC(O)C4)CC3)cn2c1N(C)c1nc(-c2ccc(F)cc2)c(C#N)s1	human	oral, 300 mg, fed, healthy volunteers	3300 ng/mL
O=C(NO)c1ccc(CN(c2cnccn2)c2cnccn2)cc1	human	oral, 800 mg, multiple doses, twice daily, patients	1270 ng/mL
FC(F)(F)c1ccc(CNc2ccc(Cc3c[nH]c4ncc(Cl)cc34)cn2)cn1	human	oral, 1600 mg, multiple doses, patients	8770 ng/mL
CO[C@H]1CC[C@H](N2C(=O)CNc3ncc(-c4ccc(C(C)(C)O)nc4)nc32)CC1	human	oral, 60 mg, patients	319 ng/mL
C=C(F)C(=O)N1CCN(c2nc(OC[C@@H]3CCCN3C)nc3c2CCN(c2cccc4cccc(Cl)c24)C3)C[C@@H]1CC#N	human	oral, 600 mg, single dose, fasted	984 ng/mL
CC(C)n1cc(C#N)c2cc(-n3cc(C(=O)O)cn3)ccc21	human	oral, 400 mg, single dose, fasted, healthy volunteers	14700 ng/mL
NS(=O)(=O)NCCNc1nonc1C(=NO)Nc1ccc(F)c(Br)c1	human	oral, 600 mg, multiple doses, twice daily, steady state, patients	4820 nM
N#CN1C[C@H](n2nc(-c3ccc(Oc4ccc(Cl)cn4)cc3)c(C(N)=O)c2N)CCC12CC2	human	oral, 600 mg, fed	1020 ng/mL
